Reference: paper PMC11638133 (Journal of Veterinary Internal Medicine, 2024)

What was measured:
[1] = Plasma pharmacokinetics of active drug metabolites after oral CARDALIS®; type: in vivo, beagle dogs; conditions: linear mixed model, AUC over the first 24 hours, natural logarithmic scale
Method in brief: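 Healthy purpose-bred beagles, 6 per group, were fed a low-sodium diet for 5 days, then given an oral ACE-inhibitor/mineralocorticoid-antagonist combination for 14 days at 0.25+2 mg/kg q24h, 0.25+2 mg/kg q12h or 0.5+4 mg/kg q12h. Serial Day-13 plasma was stored at −80°C, and three active metabolites were measured by LC-MS/MS. […] Dose–AUC used a linear mixed model (dog random effect, ln scale).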

[2] = test system: renin‐angiotensin‐aldosterone system (RAAS); conditions: cited from earlier work
[3] = test system: renin‐angiotensin‐aldosterone system (RAAS); conditions: 2 mg/kg PO q24h vs 4 mg/kg PO q24h, monotherapy; cited from earlier work
[4] = highest dose 4 times higher than lowest dose of benazepril

CS[C@@H]1CC2=CC(=O)CC[C@]2(C)[C@H]2CC[C@@]3(C)[C@@H](CC[C@@]34CCC(=O)O4)[C@H]12 [TMS, 7‐alpha‐thiomethylspironolactone]
increase in AUC for a 1 mg increase in dose [1]: 1.50 units

CCOC(=O)[C@H](CCc1ccccc1)N[C@H]1CCc2ccccc2N(CC(=O)O)C1=O [benazepril]
difference in mean ACE‐S between the highest and lowest doses [2, 4]: −59% | difference in mean Ang1‐7 between the highest and lowest doses [2, 4]: +47% | difference in mean AngII between the highest and lowest doses [2, 4]: −38% | lower values of AngII ([2]; highest dose studied (0.5 mg/kg) compared to the lowest dose studied (0.125 mg/kg)): 38%

CC(=O)S[C@@H]1CC2=CC(=O)CC[C@]2(C)[C@H]2CC[C@@]3(C)[C@@H](CC[C@@]34CCC(=O)O4)[C@H]12 [spironolactone]
Dose-dependent differences in RAAS metabolites (including aldosterone) [3]: no dose‐dependent differences in RAAS metabolites (including aldosterone)

C[C@]12CCC(=O)C=C1C=C[C@@H]1[C@@H]2CC[C@@]2(C)[C@H]1CC[C@@]21CCC(=O)O1 [Canrenone, canrenone]
increase in AUC for a 1 mg increase in dose [1]: 1.54 units

O=C(O)CN1C(=O)[C@@H](N[C@@H](CCc2ccccc2)C(=O)O)CCc2ccccc21 [Benazeprilat, benazeprilat]
increase in AUC for a 1 mg increase in dose [1]: 1.99 ng·h/mL
